Experimental data reported in PubChem BioAssay AID743257 (The Scripps Research Institute Molecular Screening Center, 2014).
About 1,900 (66%) of roughly 2,900 compounds were called active.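 The calls were made as follows: active = mean inhibition across replicates above the hit cutoff set in the primary screen (cut at about 8.5% in these data); inactive = the rest.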 The set was probably picked from earlier hits. Not all results are given here.

biological target: Disintegrin and metalloproteinase domain-containing protein 17 (Homo sapiens) (UniProt P78536); experiment: ADAM17 inhibitors, hit retest, confirmation, biochemical, QFRET peptide cleavage (AID 743257); conditions: recombinant ADAM17, EDANS/DABCYL QFRET peptide cleavage; at 6.95 µM; stronger effect = higher value;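 also: 0% = DMSO wells and 100% = marimastat wells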
Outline: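 Assay system: human ADAM17 protease with quenched FRET peptide substrate / Buffer or medium: 50 mM HEPES buffer, pH 7.5, with 0.01% Brij / Schedule: 30 min preincubation, 3 h reaction / Technique: fluorescence at ex 359 nm, em 460 nm / Read-out: percent inhibition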

Chain of Disintegrin and metalloproteinase domain-containing protein 17 (Homo sapiens) (P78536 215-824 limits assumed): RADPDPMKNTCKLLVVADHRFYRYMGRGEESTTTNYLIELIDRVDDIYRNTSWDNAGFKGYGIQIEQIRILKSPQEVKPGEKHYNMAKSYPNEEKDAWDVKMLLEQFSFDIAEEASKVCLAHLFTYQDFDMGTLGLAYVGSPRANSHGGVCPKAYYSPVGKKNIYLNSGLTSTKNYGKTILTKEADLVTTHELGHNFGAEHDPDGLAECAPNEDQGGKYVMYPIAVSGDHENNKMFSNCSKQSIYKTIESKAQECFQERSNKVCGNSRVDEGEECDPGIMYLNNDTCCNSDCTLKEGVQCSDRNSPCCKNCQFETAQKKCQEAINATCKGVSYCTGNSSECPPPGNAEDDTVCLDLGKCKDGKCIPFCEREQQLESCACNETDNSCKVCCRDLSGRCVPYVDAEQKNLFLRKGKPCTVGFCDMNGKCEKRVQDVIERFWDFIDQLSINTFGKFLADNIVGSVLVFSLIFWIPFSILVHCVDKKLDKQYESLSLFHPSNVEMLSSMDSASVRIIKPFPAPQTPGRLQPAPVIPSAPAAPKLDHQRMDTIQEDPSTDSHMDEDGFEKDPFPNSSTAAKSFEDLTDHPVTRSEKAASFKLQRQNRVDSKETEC

With `CCOC(=O)CC(SP1(=S)OCC2(CCCCO2)C(C2CCCCO2)O1)C(=O)OCC` (configuration not stated) as the compound, how does the inhibition read?
The inhibition was 24.1% (active).

`COC(=O)C1=C(c2ccc(-c3ccccc3)c(F)c2)C[C@@H]2CC[C@H]1N2C(=O)NCc1ccc(F)cc1` was tested. Which inhibition did it give?
The inhibition was 7.03% (inactive).
